Measurements taken from ChEMBL document CHEMBL1275392, “Assessment of chemoselective neoglycosylation methods using chlorambucil as a model” (2010).

Experiments:
HT-29 = assay: Growth inhibition of human HT-29 cells after 7 days by celltiter-glo assay; type: functional; details: HT-29, 168 h
MCF7 = assay: Growth inhibition of human MCF7 cells after 7 days by celltiter-glo assay; type: functional; details: MCF7, 168 h
[1] = Growth inhibition of human p53 deficient H1299 cells after 7 days by celltiter-glo assay; type: functional; details: NCI-H1299, 168 h
Method in brief: (§1)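 Cells seeded at 500 per well in 384-well plates. Compounds came from 30 mM DMSO stocks, serially diluted and tested in quadruplicate. Incubation was 7 d at 37 °C under 5% CO2. Calcein AM (10 μM) and EthD-1 were added, followed by a fluorescence read. CellTiter-Glo lysis was then done for 10 min at room temperature, with a luminescence read. GI50 came from curve fitting.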

SF-268 = assay: Growth inhibition of human SF268 cells after 7 days by celltiter-glo assay; type: functional; details: SF-268, 168 h
A549 = assay: Growth inhibition of human A549 cells expressing p53 after 7 days by celltiter-glo assay; type: functional; details: A549, 168 h
SK-OV-3 = assay: Growth inhibition of human SKOV3 cells after 7 days by celltiter-glo assay; type: functional; details: SK-OV-3, 168 h
[2] = Growth inhibition of human p53 deficient Hep3B cells after 7 days by celltiter-glo assay; type: functional, Hep 3B2; details: 168 h; method in brief: as §1
NCI-H460 = assay: Growth inhibition of human NCI-H460 cells after 7 days by celltiter-glo assay; type: functional; details: NCI-H460, 168 h
DU-145 = assay: Growth inhibition of human DU145 cells after 7 days by celltiter-glo assay; type: functional; details: DU-145, 168 h
HCT-15 = assay: Growth inhibition of human HCT15 cells after 7 days by celltiter-glo assay; type: functional; details: HCT-15, 168 h

Structure (SMILES) | GI50 (HT-29) | GI50 (MCF7) | GI50 [1] | GI50 (SF-268) | GI50 (A549) | GI50 (SK-OV-3) | GI50 [2] | GI50 (NCI-H460) | GI50 (DU-145) | GI50 (HCT-15)
CON(CCCc1ccc(N(CCCl)CCCl)cc1)C1O[C@H](CN)[C@@H](O)[C@H](O)[C@H]1O (stereo not given in full) | 2.5 µM | 3.7 µM | 1.1 µM | 2.2 µM | 3.7 µM | 2.2 µM | 3.5 µM | 5 µM | 2.8 µM | 1.3 µM
CON(CCCc1ccc(N(CCCl)CCCl)cc1)C1O[C@@H](C)[C@@H](O)[C@@H](O)[C@@H]1O (stereo not given in full) | 2.3 µM | 0.78 µM | 1.2 µM | 2 µM | 2.2 µM | 1.8 µM | 3 µM | 5.4 µM | 3.8 µM | 1.4 µM
CON(CCCc1ccc(N(CCCl)CCCl)cc1)C1OC[C@@H](O)[C@H](O)[C@@H]1O (stereo not given in full) | 2 µM | 1 µM | 0.76 µM | 1.6 µM | 2.3 µM | 1.8 µM | 2.5 µM | 5.2 µM | 3.6 µM | 0.79 µM
CON(CCCc1ccc(N(CCCl)CCCl)cc1)C1C[C@@H](O)[C@@H](O)[C@@H](CO)O1 (stereo not given in full) | 3.5 µM | 1.04 µM | 1.5 µM | 2.2 µM | 3.2 µM | 2.4 µM | 3.3 µM | 6.6 µM | 5 µM | 1.6 µM
CON(CCCc1ccc(N(CCCl)CCCl)cc1)C1O[C@@H](C)[C@H](OC(C)=O)[C@@H](OC(C)=O)[C@H]1OC(C)=O (stereo not given in full) | 4.3 µM | 3.2 µM | 5 µM | 3 µM | 3.5 µM | 3.9 µM | 4.6 µM | 7.8 µM | 4.5 µM | 3.7 µM
O=C1O[C@@H]2[C@@H](O)[C@H](N(O)CCCc3ccc(N(CCCl)CCCl)cc3)O[C@@H]2[C@@H]1O | 9.9 µM | 4.1 µM | 3.8 µM | 3.1 µM | 10.4 µM | 10.1 µM | 7.2 µM | 13.1 µM | 14.8 µM | 8.5 µM
CON(CCCc1ccc(N(CCCl)CCCl)cc1)C1O[C@H](CO)[C@@H](O)[C@@H](O)[C@H]1O (stereo not given in full) | 0.6 µM | 9.3 µM | 0.53 µM | 3.1 µM | 3.4 µM | 3 µM | 4.4 µM | 9.5 µM | 5.8 µM | 0.97 µM
CON(CCCc1ccc(N(CCCl)CCCl)cc1)C1C[C@@H](O)[C@@H](O)CO1 (stereo not given in full) | 2.3 µM | 1.3 µM | 3.9 µM | 2 µM | 2.5 µM | 2.2 µM | 2.5 µM | 5.2 µM | 3.3 µM | 2.2 µM
CON(CCCc1ccc(N(CCCl)CCCl)cc1)C1O[C@H](CO)[C@H](O)[C@H](O)[C@H]1O (stereo not given in full) | 3.3 µM | 1.3 µM | 1.3 µM | 1.9 µM | 4.4 µM | 3.4 µM | 3.6 µM | 9.7 µM | 5.6 µM | 2.4 µM
CON(CCCc1ccc(N(CCCl)CCCl)cc1)[C@@H]1O[C@H](CCl)[C@@H](O)[C@H](O)[C@H]1O | 2.1 µM | 4.9 µM | 1.3 µM | 2.1 µM | 3 µM | 2.1 µM | 3.2 µM | 5.8 µM | 3.7 µM | 1.2 µM
CON(CCCc1ccc(N(CCCl)CCCl)cc1)C1O[C@H](CO)[C@@H](O)[C@H](O)[C@@H]1NC(C)=O (stereo not given in full) | 8.7 µM | 9 µM | 2.7 µM | 3.4 µM | 21 µM | 10.1 µM | 9.8 µM | 33.3 µM | 16 µM | 22 µM
O[C@@H]1[C@H](O)COC(N(O)CCCc2ccc(N(CCCl)CCCl)cc2)[C@@H]1O (stereo not given in full) | 0.9 µM | 3.2 µM | 1.6 µM | 1.5 µM | 0.84 µM | 0.89 µM | > 5 µM | 1.04 µM | > 5 µM | 0.87 µM
CON(CCCc1ccc(N(CCCl)CCCl)cc1)C1O[C@@H](C)[C@H](O)[C@@H](O)[C@H]1O (stereo not given in full) | 2.4 µM | 2.2 µM | 3.7 µM | 1.9 µM | 2.5 µM | 2 µM | 2.6 µM | 5.3 µM | 4.2 µM | 2 µM
CON(CCCc1ccc(N(CCCl)CCCl)cc1)[C@@H]1O[C@H](COCc2ccccc2)[C@@H](OCc2ccccc2)[C@H]1OCc1ccccc1 | > 100 µM | > 100 µM | 82 µM | > 100 µM | > 100 µM | > 100 µM | > 100 µM | > 100 µM | > 100 µM | > 100 µM
CON(CCCc1ccc(N(CCCl)CCCl)cc1)C1O[C@@H](CO)[C@@H](O)[C@@H](O)[C@@H]1O (stereo not given in full) | 3.7 µM | 1.3 µM | 1.4 µM | 2 µM | 4.8 µM | 4.1 µM | 3.8 µM | 10.4 µM | 5.5 µM | 2.3 µM
CON(CCCc1ccc(N(CCCl)CCCl)cc1)[C@@H]1O[C@H](CO)[C@@H](O)[C@H](O[C@H](C)C(=O)O)[C@H]1NC(C)=O | 6.3 µM | 4.5 µM | 2.4 µM | 4.1 µM | 8.6 µM | 7 µM | 8 µM | 13.1 µM | 8.9 µM | 3.1 µM
CON(CCCc1ccc(N(CCCl)CCCl)cc1)C1O[C@H](CO)[C@@H](O)[C@H](O)[C@@H]1O (stereo not given in full) | 2.6 µM | 1.9 µM | 1.01 µM | 1.8 µM | 3.5 µM | 2.3 µM | 3.2 µM | 7.8 µM | 5.1 µM | 1.9 µM
CON(CCCc1ccc(N(CCCl)CCCl)cc1)C1O[C@@H](C)[C@@H](OCc2ccccc2)[C@@H](OCc2ccccc2)[C@@H]1OCc1ccccc1 (stereo not given in full) | 7.5 µM | 4 µM | 3.3 µM | 5.7 µM | 6.4 µM | 7.2 µM | 9.5 µM | 15.8 µM | 10 µM | 4.6 µM
CON(CCCc1ccc(N(CCCl)CCCl)cc1)[C@@H]1O[C@H](CO)[C@H](O)[C@H](O)[C@@H]1O | 1.9 µM | 1.8 µM | 2.4 µM | 1.7 µM | 2.7 µM | 2 µM | 2.6 µM | 4.3 µM | 3.4 µM | 2 µM
